Laboratory results as given in ChEMBL document CHEMBL1687714, “Genetic analysis of fenhexamid-resistant field isolates of the phytopathogenic fungus Botrytis cinerea” (Antimicrob Agents Chemother, 2008).
The source made the active and inactive calls.

Tests used:
[1] = system: Botrytis cinerea; assay: Antifungal activity against Botrytis cinerea 286 harboring TELerg S336C mutant at 5 ug/ml relative to wild-type; format: functional, organism-based
Procedure, shortened: (§1)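 In the dominance test, the recipient strains 453b and 286 were transformed with different erg27 alleles. Spores of the transformants were grown on YSS medium containing fenhexamid at different concentrations and 50 µg ml–1 hygromycin B. Parental strains were grown without hygromycin. Growth was scored after 7 days at 21°C.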

[2] = system: Botrytis cinerea; assay: Antifungal activity against highly fenhexamid-resistant Botrytis cinerea 506a assessed as inhibition of mycelium growth measured over 5 days; format: functional, organism-based; details: 120 h
[3] = system: Botrytis cinerea; assay: Antifungal activity against highly fenhexamid-resistant Botrytis cinerea 179 assessed as inhibition of germ tube elongation after 24 hrs; format: functional, organism-based; details: Botrytis cinerea, 179, 24 h
[4] = system: Botrytis cinerea; assay: Antifungal activity against highly fenhexamid-resistant Botrytis cinerea MK5-14 assessed as inhibition of germ tube elongation after 24 hrs; format: functional, organism-based; details: MK5-14, 24 h
[5] = system: Botrytis cinerea; assay: Antifungal activity against highly fenhexamid-resistant Botrytis cinerea 533 assessed as inhibition of germ tube elongation after 24 hrs; format: functional, organism-based; details: Botrytis cinerea, 533, 24 h
[6] = system: Botrytis cinerea; assay: Antifungal activity against highly fenhexamid-resistant Botrytis cinerea 05-190 assessed as inhibition of germ tube elongation after 24 hrs; format: functional, organism-based; details: 05-190, 24 h
[7] = system: Botrytis cinerea; assay: Antifungal activity against fenhexamid-senistive Botrytis cinerea SAS405 assessed as inhibition of germ tube elongation after 24 hrs; format: functional, organism-based; details: SAS405, 24 h
[8] = system: Botrytis cinerea; assay: Antifungal activity against HydR3 deficient Botrytis cinerea 453 harboring TELerg N369D mutant at 10 ug/ml relative to wild-type; format: functional, organism-based; procedure, shortened: as §1
[9] = system: Botrytis cinerea; assay: Antifungal activity against highly fenhexamid-resistant Botrytis cinerea 1837 assessed as inhibition of mycelium growth measured over 5 days; format: functional, organism-based; details: Botrytis cinerea, 1837, 120 h
[10] = system: Botrytis cinerea; assay: Antifungal activity against highly fenhexamid-resistant Botrytis cinerea 223a assessed as inhibition of germ tube elongation after 24 hrs; format: functional, organism-based
[11] = system: Botrytis cinerea; assay: Antifungal activity against highly fenhexamid-resistant Botrytis cinerea 440b assessed as inhibition of mycelium growth measured over 5 days; format: functional, organism-based; details: 120 h
[12] = system: Botrytis cinerea; assay: Antifungal activity against highly fenhexamid-resistant Botrytis cinerea 440a assessed as inhibition of mycelium growth measured over 5 days; format: functional, organism-based; details: 120 h
[13] = system: Botrytis cinerea; assay: Antifungal activity against highly fenhexamid-resistant Botrytis cinerea 05-AVB assessed as inhibition of germ tube elongation after 24 hrs; format: functional, organism-based
[14] = system: Botrytis cinerea; assay: Antifungal activity against Botrytis cinerea B05.10 harboring TELerg F412I mutant assessed as appearance of mycelium growth up to 20 ug/ml; format: functional
Procedure, shortened: (§2)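 B05.10 transformants carrying the erg27 allele on the pFTELerg plasmid were grown on rich medium with hygromycin B until conidiation. Spores were spread on YSS (synthetic complete) medium with 50 µg ml–1 hygromycin B and fenhexamid at 1 to 20 µg ml–1. After 7 days at 21°C, spores developing mycelium were scored under the microscope.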

[15] = system: Botrytis cinerea; assay: Antifungal activity against moderately to slightly fenhexamid-resistant Botrytis cinerea 05-1.27 assessed as inhibition of germ tube elongation after 24 hrs; format: functional, organism-based; details: 05-1.27, 24 h
[16] = system: Botrytis cinerea; assay: Antifungal activity against highly fenhexamid-resistant Botrytis cinerea 379b assessed as inhibition of mycelium growth measured over 5 days; format: functional, organism-based; details: 120 h
[17] = system: Botrytis cinerea; assay: Antifungal activity against moderately to slightly fenhexamid-resistant Botrytis cinerea 365 assessed as inhibition of mycelium growth measured over 5 days; format: functional, organism-based; details: Botrytis cinerea, 365, 120 h
[18] = system: Botrytis cinerea; assay: Antifungal activity against Botrytis cinerea B05.10 harboring TELerg F412S mutant assessed as appearance of mycelium growth up to 20 ug/ml; format: functional; procedure, shortened: as §2
[19] = system: Botrytis cinerea; assay: Antifungal activity against highly fenhexamid-resistant Botrytis cinerea 506b assessed as inhibition of mycelium growth measured over 5 days; format: functional, organism-based; details: 120 h
[20] = system: Botrytis cinerea; assay: Antifungal activity against highly fenhexamid-resistant Botrytis cinerea 118 assessed as inhibition of mycelium growth measured over 5 days; format: functional, organism-based; details: Botrytis cinerea, 118, 120 h
[21] = system: Botrytis cinerea; assay: Antifungal activity against HydR3 deficient Botrytis cinerea 453 harboring TELerg F412I mutant at 5 ug/ml relative to wild-type; format: functional, organism-based; procedure, shortened: as §1
[22] = system: Botrytis cinerea; assay: Antifungal activity against highly fenhexamid-resistant Botrytis cinerea 05-190 assessed as inhibition of mycelium growth measured over 5 days; format: functional, organism-based; details: 05-190, 120 h
[23] = system: Botrytis cinerea; assay: Antifungal activity against fenhexamid-senistive Botrytis cinerea B05.10 assessed as inhibition of germ tube elongation after 24 hrs; format: functional, organism-based; details: B05.10, 24 h
[24] = system: Botrytis cinerea; assay: Antifungal activity against moderately to slightly fenhexamid-resistant Botrytis cinerea 57 assessed as inhibition of germ tube elongation after 24 hrs; format: functional, organism-based; details: Botrytis cinerea, 57, 24 h
[25] = system: Botrytis cinerea; assay: Antifungal activity against HydR3 deficient Botrytis cinerea 453 harboring TELerg F412I mutant at 10 ug/ml relative to wild-type; format: functional, organism-based; procedure, shortened: as §1
[26] = system: Botrytis cinerea; assay: Antifungal activity against highly fenhexamid-resistant Botrytis cinerea 379a assessed as inhibition of mycelium growth measured over 5 days; format: functional, organism-based; details: 120 h
[27] = system: Botrytis cinerea; assay: Antifungal activity against highly fenhexamid-resistant Botrytis cinerea 312 assessed as inhibition of germ tube elongation after 24 hrs; format: functional, organism-based; details: Botrytis cinerea, 312, 24 h
[28] = system: Botrytis cinerea; assay: Antifungal activity against moderately to slightly fenhexamid-resistant Botrytis cinerea 452 assessed as inhibition of mycelium growth measured over 5 days; format: functional, organism-based; details: Botrytis cinerea, 452, 120 h
[29] = system: Botrytis cinerea; assay: Antifungal activity against HydR3 deficient Botrytis cinerea 453 harboring TELerg F412I mutant at 2 ug/ml relative to wild-type; format: functional, organism-based; procedure, shortened: as §1
[30] = system: Botrytis cinerea; assay: Antifungal activity against highly fenhexamid-resistant Botrytis cinerea 520a assessed as inhibition of mycelium growth measured over 5 days; format: functional, organism-based; details: 120 h
[31] = system: Botrytis cinerea; assay: Antifungal activity against highly fenhexamid-resistant Botrytis cinerea 214 assessed as inhibition of mycelium growth measured over 5 days; format: functional, organism-based; details: Botrytis cinerea, 214, 120 h
[32] = system: Botrytis cinerea; assay: Antifungal activity against highly fenhexamid-resistant Botrytis cinerea 214 assessed as inhibition of germ tube elongation after 24 hrs; format: functional, organism-based; details: Botrytis cinerea, 214, 24 h
[33] = system: Botrytis cinerea; assay: Antifungal activity against moderately to slightly fenhexamid-resistant Botrytis cinerea 454 assessed as inhibition of mycelium growth measured over 5 days; format: functional, organism-based; details: Botrytis cinerea, 454, 120 h
[34] = system: Botrytis cinerea; assay: Antifungal activity against moderately to slightly fenhexamid-resistant Botrytis cinerea 365 assessed as inhibition of germ tube elongation after 24 hrs; format: functional, organism-based; details: Botrytis cinerea, 365, 24 h
[35] = system: Botrytis cinerea; assay: Antifungal activity against HydR3 deficient Botrytis cinerea 453 harboring TELerg N369D mutant at 2 ug/ml relative to wild-type; format: functional, organism-based; procedure, shortened: as §1
[36] = system: Botrytis cinerea; assay: Antifungal activity against moderately to slightly fenhexamid-resistant Botrytis cinerea 221 assessed as inhibition of germ tube elongation after 24 hrs; format: functional, organism-based; details: Botrytis cinerea, 221, 24 h
[37] = system: Botrytis cinerea; assay: Antifungal activity against moderately to slightly fenhexamid-resistant Botrytis cinerea 05-ABA assessed as inhibition of mycelium growth measured over 5 days; format: functional, organism-based; details: 120 h
[38] = system: Botrytis cinerea; assay: Antifungal activity against highly fenhexamid-resistant Botrytis cinerea 379a assessed as inhibition of germ tube elongation after 24 hrs; format: functional, organism-based
[39] = system: Botrytis cinerea; assay: Antifungal activity against moderately to slightly fenhexamid-resistant Botrytis cinerea 453b assessed as inhibition of mycelium growth measured over 5 days; format: functional, organism-based; details: 120 h
[40] = system: Botrytis cinerea; assay: Antifungal activity against highly fenhexamid-resistant Botrytis cinerea 440b assessed as inhibition of germ tube elongation after 24 hrs; format: functional, organism-based
[41] = system: Botrytis cinerea; assay: Antifungal activity against moderately to slightly fenhexamid-resistant Botrytis cinerea 453a assessed as inhibition of germ tube elongation after 24 hrs; format: functional, organism-based
[42] = system: Botrytis cinerea; assay: Antifungal activity against fenhexamid-senistive Botrytis cinerea SAS56 assessed as inhibition of mycelium growth measured over 5 days; format: functional, organism-based; details: SAS56, 120 h

CC1(C(=O)Nc2ccc(O)c(Cl)c2Cl)CCCCC1 [FENHEXAMID]
2 mg/L: EC50 [24] | EC50 [34]
< 0.3 mg/L: EC50 [33]
2.5 mg/L: EC50 [15]
1.5 mg/L: EC50 [28] | EC50 [39]
< 0.1 mg/L: EC50 [7] | EC50 [23] | EC50 [42]
inactive: Activity [1] | Activity [8] | Activity [21] | Activity [25] | Activity [29] | Activity [35]
0.5 mg/L: EC50 [36]
0.3 mg/L: EC50 [17]
3 mg/L: EC50 [30] | EC50 [41]
> 10 mg/L: EC50 [2] | EC50 [3] | EC50 [5] | EC50 [6] | EC50 [9] | EC50 [10] | EC50 [11] | EC50 [12] | EC50 [13] | EC50 [16] | EC50 [19] | EC50 [20] | EC50 [22] | EC50 [26] | EC50 [27] | EC50 [31] | EC50 [38] | EC50 [40]
10 mg/L: EC50 [32]
> 5 mg/L: EC50 [4]
0.2 mg/L: EC50 [37]
10%: Activity [14] | Activity [18]
